Source: PubChem BioAssay (several laboratories)
In the library only some 5% were active in any assay of this set; here they are far more common.
Beta cell apopt: blocks beta cell apoptosis. protection from apoptosis, % (test concentration not listed). INS-1E cytokine-induced death, ATP luminescence, 48 h; percent of positive-control rescue, neutral wells zero. actives 0.8% (n = 300,000);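 active = Every replicate reaches about 75%, or at least half do and their mean reaches it too, limit read from the data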;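 note: 0% = cytokine-treated negative control wells and 100% = positive control rescue; higher means more ATP so stronger rescue from cytokine killing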
CSC inhib: blocks cancer stem cells; AID 2717; actives 1.1% (n = 300,000); cancer stem cell-like cells viability, luminescence; inhibition, % at 7.5 µM; in the data active = inhibition above about 75%; tested in HMLE shEcad cells
Mdm2-MdmX inh: inhibitors of human Mdm2/MdmX interaction; actives 3% (n = 330,000); SaOS-2 split-luciferase Mdm2/MdmX complementation, luminescence; AID 485346; inhibition, % at 8 µM; O15151+Q00987;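 active = inhibition of at least 50% at 8 µM in the primary screen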
T cruzi repl: T. cruzi replication inhibition; inhibition, % (no concentration beside the values); actives 1.4% (n = 300,000); T. cruzi beta-gal in NIH3T3, luminescence, 90 h;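 active = mean inhibition across valid replicates above about 55%, limit read from the data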;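 note: signal also drops with host cell toxicity which is not excluded here; 0% = plate median of DMSO wells and 100% = zero luminescence signal; higher percent means less beta-gal luminescence so fewer parasites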
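compound dosing = single 50 nL compound addition per well in DMSO | material = NIH/3T3 host cells with β-galactosidase reporter T. cruzi | input = 5,000 host fibroblasts per well | timing = ≥90 h infection period, 3 h prior cell attachment | read-out basis = percent inhibition of parasite-derived β-gal signal | detection = GalScreen β-gal luminescence, detergent lysis, 60 min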
CHOP UPR activ: activators of apoptotic arm of unfolded protein response (CHOP); CHO-CHOP luciferase reporter, UPR activation, luminescence; percent of tunicamycin response over DMSO baseline; actives 0.34% (n = 330,000); activation, % at 10 µM; AID 449763;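 active = at 10 µM dose, activation of 40% or more, normalized to positive control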;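 note: 100% = tunicamycin at 10 µg/mL and 0% = DMSO alone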
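assay system = CHO CHOP reporter cells | amount = 500 CHO-CHOP cells per well | buffer or medium = F12 with 10% FBS | incubation = 16-18 h cell attachment, then 6 h compound exposure, 37 °C | detection = luminescence read with Steady-Glo | read-out = percent activation relative to tunicamycin control | controls = tunicamycin high control, DMSO low control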
XBP1 UPR activ: adaptive UPR (XBP1) activation. AID 463104. actives 0.33% (n = 330,000). activation, % at 20 µM. CHO-XBP1 luciferase reporter, IRE1-XBP1 UPR activation, luminescence; percent of tunicamycin response, DMSO as zero;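 active = versus positive control, 20 µM dose yields 30% or more activation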;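 note: 100% = tunicamycin at 10 µg/mL and 0% = DMSO only wells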
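Test system: CHO-XBP1 luciferase reporter cells | Buffer or medium: Serum-containing F12 medium, 10% FBS | Schedule: 6 h compound exposure at 37 °C, 5% CO2 | Detection: Steady-Glo luciferase glow luminescence, 10 min after reagent addition | Read-out basis: Activation, % of tunicamycin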
CHOP UPR conf: apoptotic UPR (CHOP) activation, confirmed; activation, % at 10 µM; CHO-CHOP cells, CHOP-luciferase reporter luminescence; percent of tunicamycin response, DMSO as zero; actives 64% (n = 1,000); shares compounds with CHOP UPR activ; in the data active = activation above about 33%;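 note: 0% = DMSO wells and 100% = tunicamycin 10 µg/mL wells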
XBP1 UPR conf: confirmation of adaptive unfolded protein response (XBP1) activators. activation, % at 20 µM. AID 485299. shares compounds with XBP1 UPR activ. CHO-XBP1 IRE1-XBP1 luciferase reporter, luminescence. actives 63% (n = 1,000);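 active = reporter signal at least 30% of the positive control's activation in two or more of four replicate wells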;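 note: plate controls were DMSO negative control for no effect and tunicamycin 10 µg/mL positive control for full effect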
Mdm2 MdmX conf: confirmation of human Mdm2/MdmX interaction inhibitors; shares compounds with Mdm2-MdmX inh; Mdm2-MdmX binding, luminescent assay; inhibition, % at 8 µM; actives 55% (n = 10,000); AID 489028; in the data active = inhibition above about 40%
Full FLuc ctr: full-length luciferase inhibition in Mdm2/MdmX counter-screen | SaOS-2 full-length luciferase counterscreen, luminescence | actives 77% (n = 6,200) | inhibition, % at 8 µM | AID 504607 | shares compounds with Mdm2-MdmX inh;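 active = mean inhibition at 8 µM reaching about 37%, which flags the compound as non-specific, limit read from the data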;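 note: p53-null SaOS-2 cells with luciferase driven by a doxycycline-inducible promoter; compound on cells about two nights before reading with doxycycline added after day one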
Numbers without * were called inactive.

How did CS(=O)(=O)N(CC(O)CON=C1c2ccccc2-c2ccccc21)c1ccc(F)cc1 (stereo not drawn) do in these assays?
Mdm2-MdmX inh: 13; T cruzi repl: 19; CHOP UPR activ: 2; XBP1 UPR activ: 1

Results for O=C(CCN=C1NS(=O)(=O)c2ccccc21)Nc1ccc(F)cc1Cl ?
Beta cell apopt: 4; CSC inhib: -3; Mdm2-MdmX inh: -13; CHOP UPR activ: 1; XBP1 UPR activ: -1

How did Cc1ccc(NC(=O)COc2ccc(/C=C3/SC(=Nc4ccccc4)N(Cc4cccnc4)C3=O)cc2)cc1 do in these assays?
Beta cell apopt: 15; CSC inhib: 25; Mdm2-MdmX inh: 51*; T cruzi repl: 18; CHOP UPR activ: 84*; XBP1 UPR activ: 63*; CHOP UPR conf: 152*; XBP1 UPR conf: 60*; Mdm2 MdmX conf: 10

How did C=CCc1cccc(/C=N/NC(=O)c2ccccc2OC)c1O do in these assays?
Beta cell apopt: 94*; CSC inhib: -2; Mdm2-MdmX inh: 66*; T cruzi repl: 62*; CHOP UPR activ: 127*; XBP1 UPR activ: 3; CHOP UPR conf: 2; Mdm2 MdmX conf: 70*; Full FLuc ctr: 47*

Results for COc1ccc(/C=N/Nc2cc(C)nc(-n3nc(C)cc3C)n2)cc1 ?
Beta cell apopt: 90*; CSC inhib: 19; Mdm2-MdmX inh: 54*; T cruzi repl: 44; CHOP UPR activ: 52*; XBP1 UPR activ: 8; CHOP UPR conf: 33*; Mdm2 MdmX conf: 40*; Full FLuc ctr: 52*

Results for O=C(CN(C1CC1)S(=O)(=O)c1ccc(S(=O)(=O)N2CCCCCC2)cc1)Nc1ccccc1 ?
Beta cell apopt: 6; CSC inhib: 1; Mdm2-MdmX inh: 27; T cruzi repl: 11; CHOP UPR activ: 0; XBP1 UPR activ: -2

How did O=C1CCCN1CCCNCC(=O)N1c2ccccc2Sc2ccccc21 do in these assays?
Beta cell apopt: -2; CSC inhib: 11; Mdm2-MdmX inh: 2; T cruzi repl: 0; CHOP UPR activ: 0; XBP1 UPR activ: 0

What do the screens show for `O=[N+]([O-])c1nn(-c2cccc(Cl)c2)n(O)c1=NCc1cccnc1`?
Beta cell apopt: 2; CSC inhib: -2; Mdm2-MdmX inh: -2; T cruzi repl: 16; CHOP UPR activ: 2; XBP1 UPR activ: 1

Results for Cc1oc2c(c1C(=O)c1ccccc1)C(=O)C(=O)c1ccccc1-2 ?
Beta cell apopt: 104*; CSC inhib: 98*; Mdm2-MdmX inh: 97*; T cruzi repl: 19; CHOP UPR activ: 67*; XBP1 UPR activ: -1; CHOP UPR conf: -2; Mdm2 MdmX conf: 72*; Full FLuc ctr: 0

What do the screens show for `Cc1cc(N/N=C/c2cccc(Cl)c2)nc(-n2nc(C)cc2C)n1`?
Beta cell apopt: 103*; CSC inhib: 20; Mdm2-MdmX inh: 64*; T cruzi repl: 33; CHOP UPR activ: 51*; XBP1 UPR activ: 6; CHOP UPR conf: 7; Mdm2 MdmX conf: 31

What do the screens show for `O=C(NC(=S)Nc1ccccc1Br)C1CCC1`?
Beta cell apopt: 3; CSC inhib: -8; Mdm2-MdmX inh: 19; T cruzi repl: 1; CHOP UPR activ: 2; XBP1 UPR activ: 2

Results for COc1ccc(C(=O)Nc2cccc(NC(=O)c3cccs3)c2)cc1 ?
Beta cell apopt: -1; CSC inhib: 7; Mdm2-MdmX inh: 4; T cruzi repl: 10; CHOP UPR activ: 1; XBP1 UPR activ: 0

How did Cc1cc(C)c2sc(N(CCCN(C)C)C(=O)CN3C(=O)c4ccccc4C3=O)nc2c1 do in these assays?
Beta cell apopt: -5; CSC inhib: -8; Mdm2-MdmX inh: 22; T cruzi repl: 51; CHOP UPR activ: 0; XBP1 UPR activ: 2

What do the screens show for `Cc1nc2c(C(=O)NCc3ccc4c(c3)OCO4)cnn2c(C)c1Cc1ccc(F)cc1Cl`?
Beta cell apopt: 5; CSC inhib: -3; Mdm2-MdmX inh: 25; T cruzi repl: 34; CHOP UPR activ: -2; XBP1 UPR activ: 2

What do the screens show for `COc1cc2nc(NC(=O)c3ccc(Cl)cc3)sc(=O)c2cc1OC`?
Beta cell apopt: -2; CSC inhib: 0; Mdm2-MdmX inh: 69*; T cruzi repl: -17; CHOP UPR activ: 47*; XBP1 UPR activ: 68*; CHOP UPR conf: 50*; XBP1 UPR conf: 27; Mdm2 MdmX conf: 24

Results for c1ccc(N2CCN(c3nc(-c4ccccn4)nc4ccccc34)CC2)cc1 ?
Beta cell apopt: 93*; CSC inhib: -4; Mdm2-MdmX inh: 59*; T cruzi repl: 49; CHOP UPR activ: 97*; XBP1 UPR activ: 17; CHOP UPR conf: 21; Mdm2 MdmX conf: 31

How did Cc1ccc2[nH]c(O)c(N=O)c2c1 do in these assays?
Beta cell apopt: -8; CSC inhib: -7; Mdm2-MdmX inh: 0; T cruzi repl: -6; CHOP UPR activ: -1; XBP1 UPR activ: 0

What do the screens show for `CCC(C)(CCNC(=O)Cc1ccccc1)c1ccccc1OC` (stereo not drawn)?
Beta cell apopt: 3; CSC inhib: -10; Mdm2-MdmX inh: 10; T cruzi repl: 1; CHOP UPR activ: 0; XBP1 UPR activ: 0

Results for COc1ccc(S(=O)(=O)N(CC(=O)NCC2CCCO2)c2ccccc2)cc1OC (stereo not drawn) ?
Beta cell apopt: 2; CSC inhib: 11; Mdm2-MdmX inh: 19; T cruzi repl: -24; CHOP UPR activ: -1; XBP1 UPR activ: 0

What do the screens show for `Cc1nc([N+](=O)[O-])c(Br)n1CC(=O)c1ccc2ccccc2c1`?
CSC inhib: inconclusive; Mdm2-MdmX inh: 87*; T cruzi repl: 23; CHOP UPR activ: 144*; XBP1 UPR activ: 2; CHOP UPR conf: 104*; Mdm2 MdmX conf: 23

What do the screens show for `COc1cccc(Oc2nc(N)ncc2[N+](=O)[O-])c1`?
Beta cell apopt: 2; CSC inhib: 7; Mdm2-MdmX inh: 4; T cruzi repl: -11; CHOP UPR activ: -1; XBP1 UPR activ: -1
